From ChEMBL document CHEMBL5346886 (Eur J Med Chem, 2023) come the findings set out here.

The subject of data set [1] is Murine hepatitis virus. The experiment in a line: Antiviral activity against murine hepatitis virus-A59 infected in BALB/c mouse assessed as reduction in IL-1beta production in lungs at 200 mg/kg, po administered once daily one hour post infection and measured after 3 days by ELISA analysis. The class given is functional, organism-based. To be noted: time 3.0 day. The method, boiled down: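 MHV-A59 was inoculated intranasally into male BALB/c mice (30 μL, TCID50 = 10−7.125/100 μL), with oral dosing once daily from 1 hpi for four days. At 3 dpi, 0.1 g lung or liver from 4 mice per group was homogenized in 0.9 mL water at 4 °C and centrifuged. Supernatant IFN-β was read by ELISA; TNF-α, IFN-γ, IL-1β, IL-6 and CXCL10 by multi-analyte kit, with OD 450 nm against standards.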

Data set [2] is described as follows: Drug distribution in BALB/c mouse liver assessed as hydrolyzed ibuprofen metabolite at 200 mg/kg, po administered as single dose and measured after 1 hrs by LC-MS/MS analysis. The class given is ADME, organism-based. To be noted: in vivo.
Data set [3] has as its system Murine hepatitis virus. Briefly: Antiviral activity against murine hepatitis virus-A59 infected in BALB/c mouse assessed as alleviation of necrotic debris in lungs at 200 mg/kg, po administered once daily one hour post infection and measured after 3 days by H&E staining based analysis. It is filed as functional, organism-based. The conditions noted are these: time 3.0 day. The essentials:
(§1)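 In male BALB/c mice (3–4 weeks), MHV-A59 was given intranasally (30 μL, TCID50 = 10−7.125/100 μL). Oral dosing once daily in a Cremophor EL/PBS/DMSO vehicle began at 1 hpi and lasted four days. At 3 dpi, lungs and livers from 4 mice per group were fixed in zinc formalin and paraffin-embedded. Sections of about 4 μm were stained with H&E and examined at 200× and 400×.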

For data set [4], the system named is Murine hepatitis virus. Briefly: Antiviral activity against murine hepatitis virus-A59 infected in BALB/c mouse model of acute liver injury assessed as reduction in plasma AST level at 10 to 200 mg/kg, po administered once daily one hour post infection and measured after 3 days. It is filed as functional, organism-based. The conditions noted are these: dose 10-200 mg/kg, time 3.0 day. The essentials:
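Male BALB/c mice were infected intranasally with MHV-A59 (30 μL, TCID50 = 10−7.125/100 μL) and dosed orally once daily from 1 hpi for four days in 15% Cremophor EL/82.5% PBS/2.5% DMSO. At 3 dpi, blood from 4 euthanized mice per group was left to clot at room temperature and centrifuged. Serum ALT and AST were measured on a clinical chemistry analyzer.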

Data set [5] in a line: Toxicity in BALB/c mouse infected with murine hepatitis virus-A59 assessed as effect on survival at 50 to 200 mg/kg, po administered once daily one hour post infection and measured after 23 days. The conditions noted are these: in vivo, 552 h.
Data set [6] has as its system Murine hepatitis virus. Briefly: Antiviral activity against murine hepatitis virus-A59 infected in BALB/c mouse assessed as alleviation of lymphocytes infiltration in lungs at 200 mg/kg, po administered once daily one hour post infection and measured after 3 days by H&E staining based analysis. It is filed as functional, organism-based. The conditions noted are these: time 3.0 day. The essentials:
as §1

Data set [7] in a line: Drug distribution in BALB/c mouse plasma assessed as hydrolyzed GS-441524 metabolite at 200 mg/kg, po administered as single dose and measured after 1 hrs by LC-MS/MS analysis. It is filed as ADME, organism-based. To be noted: in vivo.

Activity calls are given as the source filed them. No cut-off for these calls is given here.

Regarding `CC(C)Cc1ccc(C(C)C(=O)OC[C@H]2O[C@@](C#N)(c3ccc4c(N)ncnn34)[C@H](O)[C@@H]2O)cc1` (some centres not stated), the outcome with Murine hepatitis virus [1], in the data set on Murine hepatitis virus [3], with Murine hepatitis virus [4] and with Murine hepatitis virus [6] was Active. Moreover, the Drug uptake result in data set [2] and in data set [7] was “Active” in each case. Moreover, the Activity result in data set [5] is on record as “Toxic”.
